Assay outcomes from PubChem BioAssay.
Shown are actives, neighbours in structure and some others; about 1.9% of the full set was active somewhere.
NadD inh – inhibitors of Staphylococcus aureus NadD; AID 602399; purified NadD enzyme, colorimetric absorbance read-out; 360,000 tested, 0.78% active; inhibition, % at 20 µM; in the data active = inhibition above about 26%
Xi reactivation – reactivates the inactive X chromosome in mouse fibroblasts | XiGFP mouse fibroblasts, % GFP-positive cells imaging, 3 d; cells co-treated with 5-aza-dC sensitizer; scaled so ellipticine positive control = 100% | 360,000 tested, 0.055% active | activation, % at 7.58 µM;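 active = mean normalized replicate activation at least 10% and every replicate at or above 10%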
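assay system = SV40-immortalized XiGFP fibroblast cells, line 68-5-11 | buffer or medium = DMEM plus 5-aza-dC sensitizer | doses = single-point pinned compound dosing | times = 3-day compound exposure, then 15 min fixation at room temperature | benchmarks = positive control ellipticine, 6 µM final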
Rpn11 block – Rpn11 (human) deubiquitinase inhibition; 360,000 tested, 0.59% active; O00487; inhibition, % at 20 µM; human 26S proteasome, Ub4-pepOG fluorescence polarization; 20S core pre-blocked with epoxomicin;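 active = inhibition at 20 µM, scaled to each plate's controls, above about 33%, limit read from the data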
Rin1 Abl inh – blocks binding of human Rin1 to Abl; inhibition, % at 7.35 µM; AID 588664; TR-FRET Rin1/Abl binding, biochemical; P00519+Q13671; 360,000 tested, 0.4% active; in the data active = inhibition above about 5%, passing the limit was not always enough
ABHD5 PLIN5 PPI – blocks binding of human ABHD5 to perilipin-5. Q00G26+Q8WTS1. Split G. princeps luciferase complementation, luminescence, 4 h. inhibition, % at 4 µM. 360,000 tested, 0.78% active. AID 602281;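 active = inhibition above the mean inhibition across every tested compound plus 3 SD, cut at about 22% in these data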
Target sequence (Q00G26 whole entry, looked up): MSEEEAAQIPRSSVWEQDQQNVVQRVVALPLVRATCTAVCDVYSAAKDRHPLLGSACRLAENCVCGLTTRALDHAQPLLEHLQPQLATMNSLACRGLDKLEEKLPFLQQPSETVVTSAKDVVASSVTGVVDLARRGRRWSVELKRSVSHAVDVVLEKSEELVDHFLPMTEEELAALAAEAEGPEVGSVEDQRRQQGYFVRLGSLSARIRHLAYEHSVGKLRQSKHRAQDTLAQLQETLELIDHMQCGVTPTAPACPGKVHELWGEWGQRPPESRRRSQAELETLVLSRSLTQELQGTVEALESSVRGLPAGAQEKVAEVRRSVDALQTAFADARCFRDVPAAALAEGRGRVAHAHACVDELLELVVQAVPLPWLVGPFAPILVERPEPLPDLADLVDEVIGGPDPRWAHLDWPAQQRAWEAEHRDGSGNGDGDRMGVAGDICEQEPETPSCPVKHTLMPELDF
Target sequence (Q8WTS1 whole entry, looked up): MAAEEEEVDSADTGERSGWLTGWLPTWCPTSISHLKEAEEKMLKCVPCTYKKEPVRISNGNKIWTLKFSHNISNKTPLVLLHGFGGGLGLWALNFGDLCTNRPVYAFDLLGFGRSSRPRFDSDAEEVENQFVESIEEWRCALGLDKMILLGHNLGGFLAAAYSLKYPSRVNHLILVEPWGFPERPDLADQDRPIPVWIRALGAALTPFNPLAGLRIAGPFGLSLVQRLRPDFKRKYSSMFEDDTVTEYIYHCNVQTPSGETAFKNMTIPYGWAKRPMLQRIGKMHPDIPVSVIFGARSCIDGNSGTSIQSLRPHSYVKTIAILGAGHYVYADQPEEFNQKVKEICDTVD
A number is an active result; 0 = inactive; - = no result shown.

SMILES	NadD inh	Xi reactivation	Rpn11 block	Rin1 Abl inh	ABHD5 PLIN5 PPI
CNC[C@H]1OCCCC[C@@H](C)Oc2ccc(NC(=O)c3ccccc3)cc2C(=O)N([C@H](C)CO)C[C@@H]1C	-	0	-	-	-
CCNC(=O)[C@H]1[C@H](CO)[C@H]2Cn3c(ccc(-c4cccc(F)c4)c3=O)[C@H]2N1Cc1cc(F)ccc1F	-	0	-	-	-
CC(C)N1CCc2c(sc(NC(=O)c3ccc4ccccc4c3)c2C(N)=O)C1	0	99	-	0	0
COc1ccc(-n2cccc2/C=C2\C(=N)N3N=C(c4ccco4)SC3=NC2=O)cc1	74	0	-	0	0
O=C1/C(=C/c2ccc(N3CCCC3)cc2)NC(=S)N1C1CC1	0	-	-	0	0
CCOc1ccc(C(=O)CC(C(=O)O)N2CCCCC2)cc1 (stereo not drawn)	0	-	0	0	84.8
N#C/C(=C/c1ccc(N2CCCC2)c([N+](=O)[O-])c1)c1nc2ccccc2[nH]1	36	-	0	0	0
COc1cccc(-c2ccc(NC(=O)C3CCCN(Cc4cnn(C)c4)C3)cc2)c1 (stereo not drawn)	0	0	0	0	0
c1coc(-c2nc(-c3ccco3)c(-c3ccco3)nc2-c2ccco2)c1	46	-	-	0	64
COc1ccc2c(c1)c[n+](C)c1c3cc(OC)c(OC)cc3ccc21	0	0	-	-	22
CCOc1ccc2[nH]c(=O)c(CN(Cc3ccco3)C(=O)c3cccc(F)c3)cc2c1	0	-	0	0	0
CC(C)C#Cc1ccc([C@H]2[C@@H](CO)N3C(=O)CN(C(=O)NC4CCCCC4)C[C@@H]23)cc1	-	0	-	-	-
Cc1cccc(-c2ccc([C@@H]3[C@H]4CN(C(=O)CN5CCOCC5)CC(=O)N4[C@H]3CO)cc2)c1	-	0	-	-	-
CCc1nnc(NS(=O)(=O)c2ccc(NC(=S)NC(=O)/C=C/c3ccc(C(C)C)cc3)cc2)s1	69	-	0	0	0
O=C(C[C@@H]1CC[C@@H]2[C@H](COC[C@@H](O)CN2S(=O)(=O)c2cccc(F)c2)O1)Nc1ccccc1	-	0	-	-	-
C[C@@H]1CN([C@@H](C)CO)C(=O)c2cc(C3=CCCC3)cnc2O[C@H]1CN(C)C(=O)Nc1ccccc1	-	0	-	-	-
COc1ccc(C(=O)Nc2cc(C(=O)c3ccccc3)c(C)oc2=O)cc1	0	-	0	0	37
CCCC(=O)NC(=S)Nc1ccccc1F	0	-	0	6.3	0
CCOc1cc(/C=C2/C(=N)N3C(=NC2=O)SN=C3S(C)(=O)=O)ccc1OC(=O)c1ccco1	0	-	62	0	0
Cn1c(=O)c([N+](=O)[O-])c(Cl)c2ccccc21	0	0	0	0	34
CCOC(=O)C1=C(C)N=c2s/c(=C/c3ccc(OCC(=O)O)cc3)c(=O)n2C1c1ccc(F)cc1 (stereo not drawn)	0	0	0	0	0
COC(=O)[C@@H]1[C@@H](CO)[C@@H]2Cn3c(cccc3=O)[C@@H]2N1C(=O)C1CC1	-	0	-	-	-
CC(=O)NC1=NN(C(C)=O)C(C)(c2ccc(C)o2)S1 (stereo not drawn)	0	0	0	0	0
C[C@H]1CCCCO[C@@H](CN(C)C(=O)CCC(F)(F)F)[C@@H](C)CN([C@@H](C)CO)C(=O)c2cc(NC(=O)NC3CCCCC3)ccc2O1	-	0	-	-	-
Cc1cc(N)c2cc(NC(=O)/C=C/c3ccccc3Cl)ccc2n1	0	-	136	0	0
SMILES	NadD inh	Xi reactivation	Rpn11 block	Rin1 Abl inh	ABHD5 PLIN5 PPI
COC(=O)N(C)C[C@H]1OCc2ccccc2-c2ccccc2C(=O)N([C@H](C)CO)C[C@@H]1C	-	0	-	-	-
CCC(=O)N1CC2(C1)[C@H](c1ccc(-c3ccccc3OC)cc1)[C@H](CO)N2C(C)=O	-	0	-	-	-
COc1ccc(/C=C2/C(=O)N(c3nc4ccccc4s3)N=C2CSc2ccc(Cl)cc2)cc1	73	0	0	0	0
c1cc2c3c(cccc3c1)NC1(CCCCC1)N2	36	-	0	0	0
COC(=O)CS(=O)(=O)c1nnc([C@H](Cc2ccccc2)NC(=O)OC(C)(C)C)o1	0	-	0	0	56
Cc1ccc(S(=O)(=O)NCC[C@H]2CC[C@H](NC(=O)NC(C)C)[C@@H](CO)O2)cc1	-	0	-	-	-
COc1ccc(CCNC(=O)c2cc(S(=O)(=O)N3CCOCC3)cn2C)cc1OC	0	0	0	0	0
COC(=O)CCC(=O)OC1(C)C(=O)C=C2C=C(c3ccsc3)OC=C2C1=O (stereo not drawn)	35	-	0	0	0
C[C@H](CO)N1C[C@H](C)[C@@H](CN(C)S(=O)(=O)c2ccccc2)Oc2ccc(NC(=O)NC3CCCCC3)cc2CC1=O	-	0	-	-	-
Cc1ccccc1NC(=O)/C=C/c1ccc([N+](=O)[O-])s1	0	-	0	0	29
CCN1/C(=C/c2ccc3cc(C)ccc3[n+]2CC)Sc2ccccc21	0	448	-	0	23
O=C(Nc1ccccc1)c1cn2ccccc2n1	0	0	0	0	0
C[C@H](CO)N1C[C@H](C)[C@@H](CN(C)C(=O)C2CCCCC2)Oc2ncc(C#CC3CC3)cc2C1=O	-	0	-	-	-
COc1ccc(OCCOc2ccc(/C=C3\C(=N)N4N=C(C)SC4=NC3=O)cc2)cc1	68	0	0	0	0
Cc1ccc(-c2cc(C(=O)NN3CCOCC3)c3cc(Br)ccc3n2)o1	0	0	0	0	0
COCC(=O)N(C)C[C@@H]1Oc2ncc(-c3cccc(OC)c3)cc2C(=O)N([C@H](C)CO)C[C@H]1C	-	0	-	-	-
O=c1cc(-c2ccccc2)oc2cc(O)c(O)c(O)c12	0	-	0	21	0
Cc1cccc(CS(=O)(=O)c2nnc([C@H](Cc3ccccc3)NC(=O)OC(C)(C)C)o2)c1	0	-	0	0	43
CO[C@H]1CN(C)C(=O)c2ccc(NC(=O)c3ccccc3)cc2OC[C@H](C)N(CC2CC2)C[C@H]1C	-	0	-	-	-
CC(C)c1ccc(S(=O)(=O)/N=C2\C=C(NS(=O)(=O)c3ccccc3)C(=O)c3ccccc32)cc1	41	0	0	0	0
Cc1cc(C)c2c(c1)NC(c1cc3c(cc1Br)OCO3)C1CC=CC21 (stereo not drawn)	37	0	0	0	0
CCc1ccc(NC(=O)CSc2nc3cc(C(=O)OC)ccc3c(=O)n2Cc2ccco2)cc1	0	-	0	0	0
Cc1noc(C)c1NC(=O)N(C)C[C@H]1Oc2ccc(NS(=O)(=O)c3ccc(F)cc3)cc2CC(=O)N([C@H](C)CO)C[C@@H]1C	-	0	-	-	-
COc1cccc(S(=O)(=O)N(C)C[C@H]2Oc3cc(C#CCC(C)C)ccc3S(=O)(=O)N([C@@H](C)CO)C[C@@H]2C)c1	-	0	-	-	-
Cc1ccc(C(=O)O)cc1-c1ccc(/C=C2\SC(=O)N(CC(=O)Nc3ccccc3)C2=O)o1	34	0	0	0	0
CCCN1CCc2c(sc3nc(SCC)n(-c4ccccc4)c(=O)c23)C1	0	-	0	0	0
COc1ccc(CCNCC(O)Cn2c3ccccc3c3ccccc32)cc1OC (stereo not drawn)	0	0	0	0	22.4
O=C1N[C@H](Cc2ccccc2)COCc2cn(nn2)CC[C@H]1Cc1ccc(-c2ccccc2)cc1	-	0	-	-	-
